In ChEMBL document CHEMBL1148107, “Phomadecalins A-D and phomapentenone A: new bioactive metabolites from Phoma sp. NRRL 25697, a fungal colonist of Hypoxylon stromata” (2002):
Activity calls are given as the source filed them. No cut-off for these calls is given here.

Key:
Staphylococcus aureus = experiment: Antimicrobial activity against Staphylococcus aureus ATCC 29213 at 200 ug/disk; assay type: functional; conditions: read-out: IZ
In short: (§1)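 Standard disk diffusion assay with 200 µg of compound applied per disk. Activity was read as the diameter (mm) of the zone of growth inhibition around the disk.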

Bacillus subtilis = experiment: Antimicrobial activity against Bacillus subtilis ATCC 6051 at 200 ug/disk; assay type: functional; conditions: read-out: IZ; in short: as §1
Candida albicans = experiment: Antimicrobial activity against Candida albicans ATCC 90029 at 200 ug/disk; assay type: functional, organism-based; in short: as §1

Row | Structure (SMILES) | zone of inhibition at 200 µg/disc (Staphylococcus aureus) [mm] | zone of inhibition at 200 µg/disc (Bacillus subtilis) [mm] | Activity (Candida albicans)
1 | C=C(CO)[C@@]12O[C@@H]1[C@@]1(C)C(=C[C@H]2O)C=CC[C@@H]1C [PHOMADECALIN A] | 10 | 18 | inactive
2 | C=C(COC(C)=O)[C@@]12O[C@@H]1[C@@]1(C)C(=C[C@H]2O)C=C[C@@H](O)[C@@H]1C [PHOMADECALIN B] | 8 | 10 | inactive
3 | C=C(CO)[C@@]12O[C@@H]1[C@@]1(C)C(=C[C@H]2O)C=CC(=O)[C@@H]1C [PHOMADECALIN C] |  | 12 | 
4 | C=C(CO)[C@@]12O[C@@H]1[C@@]1(C)C(=C[C@H]2O)C=C[C@@H](O)[C@@H]1C [PHOMADECALIN D] | 8 | 9 | inactive
